High-throughput results from PubChem BioAssay.
The full list was thinned out, with hits kept by preference.
XBP1 UPR activ = adaptive UPR (XBP1) activation | CHO-XBP1 luciferase reporter, IRE1-XBP1 UPR activation, luminescence; percent of tunicamycin response, DMSO as zero | activation, % at 20 µM | 0.33% of 330,000 active;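 active = versus positive control, 20 µM dose yields 30% or more activation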;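 note: 100% = tunicamycin at 10 µg/mL and 0% = DMSO only wells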
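Material: CHO cell line with stable XBP1 luciferase reporter; schedule: 16-18 h cell attachment at 37 °C, then 6 h compound exposure; signal: glow luminescence from Steady-Glo reagent; medium: serum-containing F12 medium, 10% FBS; benchmarks: tunicamycin 10 µg/mL and vehicle-only wells; read-out: percent activation relative to tunicamycin reference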
TLR4 MyD88 comp = inhibitors of human TLR4-MyD88 binding | HeLa CL3-4 TLR4/MyD88 BLA complementation, FRET ratio | AID 861 | O00206+Q99836 | 0.18% of 200,000 active | inhibition, % at 8.4 µM; in the data active = inhibition above about 25%;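 note: 0% = vehicle and 100% = reference inhibitor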
NOD2 RIPK2 PPI = NOD2-RIPK2 protein interaction inhibition | O43353 | CHO BLA complementation NOD2-RIPK2, CCF4 ratio | inhibition, % at 4.98 µM | 0.38% of 360,000 active; in the data active = inhibition above about 21%;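 note: 0% = vehicle only and 100% = reference blocker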
TLR9-MyD88 block = TLR9-MyD88 interaction inhibition. CHO BLA complementation TLR9-MyD88, CCF4 FRET ratio. 0.21% of 340,000 active. AID 504734. inhibition, % at 4.98 µM. Q9NR96+Q99836;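 active = inhibition above the mean over all tested compounds plus 3 SD, cut at about 21% in these data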;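 note: 0% = DMSO only wells and 100% = clavulanate BLA inhibitor control wells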
CHOP UPR activ = apoptotic UPR (CHOP) activation | CHO-CHOP luciferase reporter, luminescence; percent of tunicamycin response over DMSO baseline | activation, % at 10 µM | 0.34% of 330,000 active;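 active = at 10 µM dose, activation of 40% or more, normalized to positive control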;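 note: 100% = tunicamycin at 10 µg/mL and 0% = DMSO alone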
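Dosing – one dose, 10 µM in 0.5% DMSO · System – CHO-CHOP cells, stable luciferase reporter of PERK-eIF2a-CHOP signalling · Input – 500 cells/well · Control set – tunicamycin 10 µg/mL final as positive, DMSO-only wells as negative · Timing – 6 h compound treatment, 37 °C · Measure – % activation vs tunicamycin · Technique – luminescence read with Steady-Glo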
CHOP inh = CHOP inhibition in unfolded protein response; CHO-K1 CHOP-promoter luciferase, tunicamycin-induced, 15-18 h; inhibition, % at 10 µM; 3.8% of 220,000 active;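 active = compounds that reduced the stress-induced luciferase reporter signal by more than about 70% of percent inhibition, limit read from the data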;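 note: 0% = tunicamycin plus vehicle and 100% = wells without tunicamycin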
CHOP inh conf = confirmation of CHOP induction inhibitors. 45% of 2,100 active. inhibition, % at 10 µM. shares compounds with CHOP inh. CHO-CHOP promoter luciferase reporter, tunicamycin-induced, luminescence;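 active = mean of three repeat readings of reporter signal inhibition above a set limit, cut at about 70% in these data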;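 note: 0% = tunicamycin plus vehicle and 100% = wells lacking tunicamycin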
An asterisk follows results filed as active.

What do the screens show for `O=C(COc1ccc(Br)cc1Cl)NC(=O)NC1CCCC1`?
XBP1 UPR activ: 3; NOD2 RIPK2 PPI: -2; TLR9-MyD88 block: -10; CHOP UPR activ: 7

How did Cc1ccc(C(=O)NNC(=S)NC(=O)c2ccc(Cl)cc2Cl)cc1 do in these assays?
XBP1 UPR activ: 5; TLR4 MyD88 comp: -2; NOD2 RIPK2 PPI: 3; TLR9-MyD88 block: 0; CHOP UPR activ: 0; CHOP inh: 98*; CHOP inh conf: 8

What do the screens show for `CC(C)C#Cc1ccc2c(c1)O[C@@H](CN(C)S(=O)(=O)c1cn(C)cn1)[C@@H](C)CN([C@H](C)CO)S2(=O)=O`?
NOD2 RIPK2 PPI: 3; TLR9-MyD88 block: -4

Results for CC(C)(C)c1ccc(-c2n[nH]c(=S)n2C2CCCC2)cc1 ?
XBP1 UPR activ: 0; TLR4 MyD88 comp: 8; NOD2 RIPK2 PPI: 2; TLR9-MyD88 block: 4; CHOP UPR activ: 0; CHOP inh: 107*; CHOP inh conf: 121*

What do the screens show for `CCc1ccc2c(COC(=O)c3n[nH]c4ccccc34)cc(=O)oc2c1`?
XBP1 UPR activ: 1; TLR4 MyD88 comp: -7; NOD2 RIPK2 PPI: -6; TLR9-MyD88 block: -11; CHOP UPR activ: 1; CHOP inh: 100*; CHOP inh conf: 18

How did O=C(/C=C/c1ccccc1)NC(NC(=S)Nc1ccc(Cl)cc1)C(Cl)(Cl)Cl (configuration not stated) do in these assays?
XBP1 UPR activ: 27; TLR4 MyD88 comp: 5; NOD2 RIPK2 PPI: 0; TLR9-MyD88 block: -4; CHOP UPR activ: 26; CHOP inh: 109*; CHOP inh conf: 60

Results for CCn1c2ccccc2c2cc(NC(=O)c3ccc(=O)oc3)ccc21 ?
XBP1 UPR activ: 19; NOD2 RIPK2 PPI: 16; CHOP UPR activ: 4; CHOP inh: 27

How did CCn1c(=O)c(C(=O)NNS(=O)(=O)c2ccc(Br)cc2)c(O)c2ccccc21 do in these assays?
XBP1 UPR activ: 0; TLR4 MyD88 comp: -24; NOD2 RIPK2 PPI: 0; TLR9-MyD88 block: -6; CHOP UPR activ: 0; CHOP inh: 105*; CHOP inh conf: 68

Results for C[C@@H]1CN([C@H](C)CO)C(=O)CCCn2nncc2CO[C@@H]1CN(C)S(=O)(=O)c1ccccc1C#N ?
NOD2 RIPK2 PPI: -16; TLR9-MyD88 block: 3

How did Cc1nnsc1-c1nc2ccccc2n1C(CCc1ccccc1)c1nc2ccccc2[nH]1 (configuration not stated) do in these assays?
NOD2 RIPK2 PPI: -4

How did COc1ccc(CC(=O)Nc2cccc(-c3nnc(-c4cccc(C)c4)o3)c2)cc1OC do in these assays?
XBP1 UPR activ: -7; TLR4 MyD88 comp: -2; NOD2 RIPK2 PPI: -6; TLR9-MyD88 block: -3; CHOP UPR activ: -5; CHOP inh conf: 113*

How did COc1cc2[nH]c(=O)n(CCC(=O)N3CCN(c4cc(Cl)ccc4C)CC3)c(=O)c2cc1OC do in these assays?
XBP1 UPR activ: 2; TLR4 MyD88 comp: -9; NOD2 RIPK2 PPI: -6; TLR9-MyD88 block: -1; CHOP UPR activ: 2; CHOP inh: 104*; CHOP inh conf: 56

How did CC(=O)Nc1cc([N+](=O)[O-])ccc1N1CCOCC1 do in these assays?
XBP1 UPR activ: -1; TLR4 MyD88 comp: 14; NOD2 RIPK2 PPI: -1; TLR9-MyD88 block: 4; CHOP UPR activ: 1; CHOP inh: -1

How did Cc1ccc(-c2ccc(/C=C3\C(=O)ON=C3c3ccccc3)o2)c([N+](=O)[O-])c1 do in these assays?
XBP1 UPR activ: -3; TLR4 MyD88 comp: 14; NOD2 RIPK2 PPI: 3; TLR9-MyD88 block: 3; CHOP UPR activ: 25; CHOP inh: 111*; CHOP inh conf: 80*
